Read-outs that look alike come from different tables or passages of the source.

One may read the IC50 as the concentration that inhibits the measured activity by half.

Experiment [1] concerns TNF-α-induced NFκB activity. The experiment can be described thus: NFκB luciferase assay. The following applies: for inhibition at 50 µM: HEK293, read-out: NFκB % inhib.; for NFκB % inhib.: 50 μM. Type of experiment: cell-based, human. In short, it runs like this: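 HEK293 line carrying a chromosomally integrated luciferase reporter driven by the NFκB response element. Cells incubated 6 h with TNFα plus test compound, then luciferase activity read. Inhibition expressed as % relative to TNFα-treated control. IC50 from dose-response of five serial dilutions, mean of two experiments.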

Another experiment has as its target T1, aromatase (CYP19) (Homo sapiens, UniProt P11511).
T1 sequence (P11511 1-503): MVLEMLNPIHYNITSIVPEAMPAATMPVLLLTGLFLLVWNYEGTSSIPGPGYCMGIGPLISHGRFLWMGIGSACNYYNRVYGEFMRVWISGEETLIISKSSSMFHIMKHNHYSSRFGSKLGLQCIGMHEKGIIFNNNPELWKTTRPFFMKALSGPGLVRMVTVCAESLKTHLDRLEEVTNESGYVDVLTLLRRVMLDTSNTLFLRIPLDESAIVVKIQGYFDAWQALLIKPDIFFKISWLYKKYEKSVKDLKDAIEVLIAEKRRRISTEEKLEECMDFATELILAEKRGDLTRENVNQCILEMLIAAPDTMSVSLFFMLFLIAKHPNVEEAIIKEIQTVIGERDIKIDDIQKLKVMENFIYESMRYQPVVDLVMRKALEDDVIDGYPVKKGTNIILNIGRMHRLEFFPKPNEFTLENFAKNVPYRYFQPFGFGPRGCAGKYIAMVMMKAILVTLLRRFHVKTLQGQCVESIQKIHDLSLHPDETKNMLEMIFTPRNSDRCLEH
Put plainly: Aromatase assay. Type of experiment: biochemical. The following applies: for inhibition at 50 µM: read-out: Aromatase % inhib., 50 μM; for inhibition at 50 µM / Aromatase % inhib.: vs vehicle-treated controls; for Aromatase % inhib.: 50 μM.

In experiment [2] the test system is Hepa 1c1c7 murine hepatoma cells. The experiment can be described thus: Cell survival in the QR1 assay. The following applies: for viability at 50 µM: Mus musculus, Hepa-1c1c7, read-out: QR1 % surv.; for QR1 % surv.: 50 μM, cell survival in comparison with vehicle-treated controls. Type of experiment: cell-based.
Experiment [3] relates to Human embryonic kidney cells 293. The experiment can be described thus: Cell survival in the NFκB assay. Type of experiment: cell-based. The following applies: for viability at 50 µM: Homo sapiens, HEK293, 6 h, read-out: NFκB % surv.; for NFκB % surv.: 50 μM, 293 cells.
Another experiment deals with MCF7 breast cancer cells. Put plainly: SRB assay: MCF7 cell proliferation. It counts as cell-based. The conditions noted are these: for viability at 50 µM: Homo sapiens, MCF7, 72 h, read-out: SRB assay % surv.; for SRB assay % surv.: MCF7 cells, 72 h. The essentials: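 MCF7 cells (1 × 10^4 per well) plated with test compound, 72 h at 37°C, 5% CO2. Fixed in 10% TCA for 30 min, stained with 0.4% SRB in 1% acetic acid for 30 min, then washed with 1% acetic acid. Bound dye dissolved in 10 mM Tris (pH 10.0) and A515 read. Survival given as % of vehicle-treated controls.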
A general note: Sulforhodamine B stains cellular protein and so reports cell mass.

The test system of experiment [4] is quinone reductase 1 (QR1). Put plainly: QR1 induction in cell culture. Type of experiment: cell-based, murine. The conditions noted are these: 50 μM; Hepa 1c1c7 cells. The essentials:
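Hepa 1c1c7 murine hepatoma cells. QR1 measured by NADPH-dependent, menadiol-mediated reduction of MTT to blue formazan, with protein determined by crystal violet staining of identical plates. Specific activity given as nmol formazan/mg protein/min. IR is the ratio of treated to DMSO-control specific activity. CD (concentration doubling activity) derived by dose-response for IR >2.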

The next experiment deals with RAW 264.7 cells. Put plainly: Cell survival in the nitrite assay. Type of experiment: cell-based, murine. The following applies: for viability at 50 µM: Mus musculus, RAW264.7, 20 h, read-out: Nitrite assay % surv.; for Nitrite assay % surv.: 50 μM, RAW 264.7 cells. The essentials: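 RAW 264.7 cells held 24 h at 37°C, 5% CO2, then given serially diluted test compound for 15 min. LPS (1 μg/mL) or no LPS added for a further 20 h. Viability assessed by SRB protein staining under the same conditions as the nitrite assay, as % survival versus vehicle-treated controls.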

Experiment [5] relates to various human cancer cell lines. The conditions noted are these: natural callophycin A; cited from earlier work.
Experiment [6] relates to nitric oxide (NO) production in LPS-stimulated RAW 264.7 murine macrophage cells. Put plainly: Nitrite assay: NO production in LPS-stimulated RAW 264.7 cells. Type of experiment: cell-based.

Take `O=C(O)[C@H]1Cc2c([nH]c3ccccc23)CN1` [Compound 1b, 1,2,3,4-tetrahydro-β-carboline-3-carboxylic acid]: the inhibition at 50 µM in [1] (Homo sapiens) was -72.5%.

For the compound `C=CCOC(=O)N1Cc2[nH]c3ccccc3c2C[C@H]1C(=O)OC` [Compound 3a, (S)-2-Allyl 3-methyl 3,4-dihydro-1H-pyrido[3,4-b]indole-2,3(9H)-dicarboxylate], the inhibition at 50 µM on aromatase (CYP19) is greater than 50%.

Regarding `COC(=O)[C@@H]1Cc2c([nH]c3ccccc23)CN1C(=O)OCC(C)C` [Compound 3b, (S)-2-Isobutyl 3-methyl 3,4-dihydro-1H-pyrido[3,4-b]indole-2,3(9H)-dicarboxylate], the viability at 50 µM stood at 88.3% in [2], 95.6% in experiment [3], 76.7% with MCF7 breast cancer cells and 105% in the experiment with RAW 264.7 cells. In addition, the inhibition at 50 µM is 59.8% in experiment [1] (Homo sapiens) and 41.5% on aromatase (CYP19). In addition, the 50% inhibitory concentration (IC50) in experiment [1] (Homo sapiens, HEK293, read-out: NFκB IC50) was 16.2 µM; on aromatase (CYP19) it was 64.5 µM. The “QR1 IR (induction ratio)” value in experiment [4] amounted to 1.7.

As for `COC(=O)[C@@H]1Cc2c([nH]c3ccccc23)CN1C(=O)NC(C)C` [Compound 6b, (S)-Methyl 2-(isopropylcarbamoyl)-2,3,4,9-tetrahydro-1H-pyrido[3,4-b]indole-3-carboxylate], at aromatase (CYP19), the inhibition at 50 µM was greater than 50%.

`CC(C)COC(=O)N1Cc2[nH]c3ccccc3c2C[C@H]1C(=O)O` [Compound 7b, (S)-2-(Isobutoxycarbonyl)-2,3,4,9-tetrahydro-1H-pyrido[3,4-b]indole-3-carboxylic acid]: the viability at 50 µM in experiment [2] was determined as 94.2%; in experiment [3], 138%; in the experiment with MCF7 breast cancer cells, 105%; in the experiment on RAW 264.7 cells, 137%. The results for the inhibition at 50 µM (in [1] (Homo sapiens); at aromatase (CYP19)) were 42.6% and 40%, respectively. For the same compound, the “QR1 IR (induction ratio)” value in experiment [4] stood at 1.8. The compound also had a half-inhibitory concentration (IC50) on aromatase (CYP19) of 72 µM.

As to `O=C(O)[C@@H]1Cc2c([nH]c3ccccc23)CN1Cc1ccc(O)cc1` [Compound 12a, (S)-Callophycin A], the inhibition at 50 µM on aromatase (CYP19) is greater than 50%.

`O=C(O)C1Cc2c([nH]c3ccccc23)CN1Cc1ccc(O)cc1` (stereo not shown) [callophycin A, Callophycin A]: the “inhibition of MCF7 cell proliferation (in words)” value in the experiment on MCF7 breast cancer cells (50 μM) is “didn’t show the inhibitory activity”. For the same compound, the antiproliferative effects result in experiment [5] is listed as “low micromolar concentrations”.

“(R)-2-(Isobutoxycarbonyl)-2,3,4,9-tetrahydro-1H-pyrido[3,4-b]indole-3-carboxylic acid [Compound 7d]” yielded a QR1 % surv. in experiment [2] of 87.5%. Besides, the NFκB % surv. in experiment [3] was 264.3%. In experiment [1] (TNFα-treated 293 cells), this compound came in with an NFκB % inhib. of 46.1%. The “Nitrite assay % inhib.” value in experiment [6] (50 μM) was found to be 1.5%. For the same compound, in the experiment with MCF7 breast cancer cells (50 μM), the “SRB assay % surv.” value is on record as 97.4%. Further, the “QR1 IR (induction ratio)” value in experiment [4] was determined as 1.5. The Aromatase % inhib. at aromatase (CYP19) was found to be 36.3%. For the same compound, the “Nitrite assay % surv.” value in the experiment on RAW 264.7 cells was determined as 134.4%.

For “(R)-2-Isobutyl 3-methyl 3,4-dihydro-1H-pyrido[3,4-b]indole-2,3(9H)-dicarboxylate [Compound 3d]”, in [2], the QR1 % surv. is on record as 78.8%. In [3], this compound had an NFκB % surv. of 112.3%. Further, in [1] (TNFα-treated 293 cells), the NFκB % inhib. stood at 91.6%. Besides, the concentration for half-maximal inhibition (IC50) in experiment [1] (read-out: NFκB IC50, TNFα-treated 293 cells) was 4.8 µM; in experiment [6] (read-out: Nitrite assay IC50) it was 2.8 µM. For the same compound, in the experiment on MCF7 breast cancer cells (50 μM), the “SRB assay % surv.” value is 72.0%. Besides, in experiment [4], the “QR1 IR (induction ratio)” value is on record as 1.1. This compound had an Aromatase % inhib. on aromatase (CYP19) of 31.7%. Besides, the “Nitrite assay % surv.” value in the experiment on RAW 264.7 cells is 92.6%.

The record behind these values is PMC3207488 (Bioorganic & medicinal chemistry, 2011).
